The source made the active and inactive calls. The rule behind the calls is not given here.
Key:
[1] = system: B16; assay: Induction of apoptosis in mouse B16 cells assessed as early apoptotic cells at 10 uM after 72 hrs by AnnexinV/PI staining-based flow cytometric analysis (reference value: 2.28%); format: functional
[2] = system: Mus musculus; assay: Immunoenhancing activity in C57BL/6 mouse assessed as increase in peripheral blood WBC level at 0.5 mg/kg, po administered for 1 week by trypan blue exclusion method relative to vehicle-treated control; format: functional
How it was run: (§1)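 Tumor-free normal mice were dosed for 1 week with test agent or vehicle. WBCs in peripheral blood and immune cells enriched from bone marrow and liver were counted by Trypan Blue exclusion and compared with the vehicle group. Columns are group means, bars SE, significance p ≤ 0.05.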

[3] = system: B16; assay: Induction of apoptosis in mouse B16 cells assessed as necrotic cells at 10 uM after 72 hrs by AnnexinV/PI staining-based flow cytometric analysis (reference value: 5.26%); format: functional
[4] = system: Mus musculus; assay: Immunoenhancing activity in C57BL/6 mouse assessed as increase in total immune cells in liver at 0.5 mg/kg, po administered for 1 week by trypan blue exclusion method relative to vehicle-treated control; format: functional; how it was run: as §1
[5] = system: B16; assay: Antitumor activity against mouse B16 cells xenografted in C57BL/6 mouse assessed as tumor growth inhibition at 0.5 mg/kg, po administered for 1 week prior to tumor injection followed by treatment for additional 2 weeks relative to vehicle-treated control; format: functional
How it was run: (§2)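 Subcutaneous B16 melanoma in C57BL/6 immunocompetent mice aged 8–12 weeks. Test agent or vehicle was given daily in drinking water at 0.5 mg/kg for one week. B16 cells were then inoculated and dosing continued for 2 more weeks. At sacrifice, tumors were excised and weighed against the vehicle group, and kidneys, livers and spleens were inspected.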

[6] = system: Mus musculus; assay: Toxicity in C57BL/6 mouse xenografted with B16 cells assessed as adverse effects at 0.5 mg/kg, po administered for 1 week prior to tumor injection followed by treatment for additional 2 weeks relative to vehicle-treated control; format: organism-based; set-up: dose 0.5 mg/kg, route oral; conditions: in vivo; how it was run: as §2
[7] = system: Mus musculus; assay: Immunoenhancing activity in C57BL/6 mouse assessed as increase in immune subset cells in liver at 0.5 mg/kg, po administered for 1 week by flow cytometric analysis relative to vehicle-treated control; format: functional, organism-based; set-up: dose 0.5 mg/kg
[8] = system: Mus musculus; assay: Immunomodulatory activity in C57BL/6 mouse NK cells expressing NK1.1 and CD3 assessed as cell surface CD107a expression level at 0.5 mg/kg, po administered for 1 week by YAC1 co culture-based immunostaining analysis (reference value: 41.5%); format: functional
[9] = system: B16; assay: Growth inhibition of mouse B16 cells at 10 uM after 24 to 96 hrs by trypan blue exclusion assay; format: functional, cell-based
[10] = system: Mus musculus; assay: Immunoenhancing activity in C57BL/6 mouse assessed as increase in immune subset cells in bone marrow at 0.5 mg/kg, po administered for 1 week by flow cytometric analysis relative to vehicle-treated control; format: functional, organism-based; set-up: dose 0.5 mg/kg
[11] = system: Mus musculus; assay: Immunomodulatory activity in C57BL/6 mouse CD3-deficient NK cells expressing NK1.1 assessed as […]- and IL-18 induced IFNgamma level at 0.5 mg/kg, po administered for 1 week by flow cytometric analysis (reference value: 76.7%); format: functional
[12] = system: Mus musculus; assay: Toxicity in C57BL/6 mouse assessed as change in body weight at 0.5 mg/kg, po administered for 3 weeks relative to vehicle-treated control; format: organism-based; set-up: dose 0.5 mg/kg, route oral; conditions: in vivo, 504 h
How it was run: (§3)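 Oral acute toxicity in normal mice dosed daily with test agent or vehicle for 3 weeks. Body, spleen and liver were inspected and weighed. Values are group means with n ≥ 4 and SE bars.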

[13] = system: Mus musculus; assay: Toxicity in C57BL/6 mouse assessed as change in liver weight at 0.5 mg/kg, po administered for 3 weeks relative to vehicle-treated control; format: organism-based; set-up: dose 0.5 mg/kg, route oral; conditions: in vivo, 504 h; how it was run: as §3
[14] = system: Mus musculus; assay: Immunoenhancing activity in C57BL/6 mouse assessed as increase in total immune cells in bone marrow at 0.5 mg/kg, po administered for 1 week by trypan blue exclusion method relative to vehicle-treated control; format: functional; how it was run: as §1
[15] = system: B16; assay: Induction of apoptosis in mouse B16 cells assessed as decrease in Bcl2 expression at 10 uM after 72 hrs by Western blot analysis; format: functional, cell-based
[16] = system: Mus musculus; assay: Toxicity in C57BL/6 mouse assessed as change in spleen weight at 0.5 mg/kg, po administered for 3 weeks relative to vehicle-treated control; format: organism-based; set-up: dose 0.5 mg/kg, route oral; conditions: in vivo, 504 h; how it was run: as §3
[17] = system: B16; assay: Induction of apoptosis in mouse B16 cells assessed as late apoptotic cells at 10 uM after 72 hrs by AnnexinV/PI staining-based flow cytometric analysis (reference value: 2.48%); format: functional
[18] = system: B16; assay: Induction of apoptosis in mouse B16 cells assessed as viable cells at 10 uM after 72 hrs by AnnexinV/PI staining-based flow cytometric analysis (reference value: 90%); format: functional; conditions: B16, 72 h, read-out: Activity

CC(=O)Oc1cc2c(=O)oc3c(OC(C)=O)c(OC(C)=O)cc4c(=O)oc(c1OC(C)=O)c2c34 [ELLAGIC ACID TETRAACETATE] showed an Activity [1] of 6.99%, an Activity [2] of 70% and an Activity [3] of 11.8%. For the same compound, the Activity [4] was 200%, the inhibition in vivo at 0.5 mg/kg ([5]; read-out: GI) was 70% and the Activity [6] was “Non-toxic”. For the same compound, the Activity [7] was “inactive”, the Activity [8] was 40.4% and the “growth inhibition (GI)” value [9] was “Active”. For the same compound, the Activity [10] was “inactive”, the Activity [11] was 78.2% and the Activity [12] was “Non-toxic”. The Activity [13] was “Non-toxic”, the Activity [14] was 50% and the Activity [15] was “Active”. The Activity [16] was “Non-toxic”, the Activity [17] was 9.78% and the viability at 10 µM [18] was 71.4%.
With O=c1oc2c(O)c(O)cc3c(=O)oc4c(O)c(O)cc1c4c23 [ELLAGIC ACID] the Activity [1] was 4.33%, the Activity [3] was 4.95% and the Activity [4] was “inactive”. For the same compound, the “growth inhibition (GI)” value [5] was “inactive”, the Activity [6] was “Non-toxic” and the Activity [7] was “inactive”. The Activity [8] was 37.2%, the “growth inhibition (GI)” value [9] was “Active” and the Activity [10] was “inactive”. For the same compound, the Activity [11] was 74.9%, the Activity [12] was “Non-toxic” and the Activity [13] was “Non-toxic”. For the same compound, the Activity [14] was “inactive”, the Activity [15] was “Active” and the Activity [16] was “Non-toxic”. It also gave an Activity [17] of 6.84% and a viability at 10 µM [18] of 83.9%.
